These results are taken from article PMC3556220 (Biochimica et biophysica acta, 2012).

In assay [1] the test system is QGP-1 cells. The experiment in a line: [^3H]-Thymidine uptake, QGP-1 cell growth. As to conditions: n = 6; for stimulation of cell growth, [^3H]-Thymidine incorporation: 24 h, serum-free medium, EGFR-dependent. The format is cell-based, human. In outline:
(§1)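 Plating: BON 1.5 × 10^5/well in DMEM/F12K; QGP-1 4 × 10^4/well in RPMI; both with 10% FBS. After 24 h, cells were serum-starved 24 h, then exposed 24 h to peptides/hormones with or without EGFR inhibitor at 1 µM. [3H]-thymidine was present for the final 6 h. Cells were washed in ice-cold PBS, precipitated in 5% TCA (30 min, 4 °C), dissolved in 0.5 N NaOH/0.5% SDS and scintillation-counted. Mean ± SEM, 6 experiments.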

The subject of assay [2] is HNSCC. Conditions: cited from earlier work; for cell proliferation: HNSCC.
The test system of assay [3] is EGFR (Y^1068 phosphorylation). Put plainly: Western blot of EGFR Tyr^1068 phosphorylation in BON cells. The format is cell-based, human. Conditions: for stimulation of Y^1068 EGFR phosphorylation: Western blot, densitometry; for inhibition of NT-stimulated EGFR Y^1068 phosphorylation by antioxidant: NAC or Tiron pre-treatment (one range for both); for inhibition of Bn-analogue-stimulated EGFR Y^1068 phosphorylation by antioxidant: NAC or Tiron pre-treatment. An outline of the steps: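 BON cells were stimulated with EGF 16 nM or peptides 1 µM for 30 min or over time courses; inhibitor sets used 1 h stimulation. Lysis was in pH 7.5 Triton/deoxycholate buffer with orthovanadate. Equal protein ran on 4–20% SDS-PAGE onto nitrocellulose. Probes: anti-phospho-EGFR Tyr1068 (1:1000, overnight 4 °C), tubulin loading control, HRP secondary, chemiluminescence on film, band densitometry. Mean ± SEM, 3–4 experiments.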

For assay [4], the system named is BON cells. The experiment in a line: MTT assay of BON cell growth. The format is cell-based, human. As to conditions: for stimulation of BON cell growth, MTT assay: 24 h incubation, serum-free medium, read at 595 nm, mean of 6 experiments. In outline: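 BON cells (5 × 10^3/well) were grown 24 h in DMEM/F12K + 10% FBS, washed with PBS, then exposed 24 h to peptides/hormones in serum-free DMEM/F12K, with or without EGFR inhibitor at 1 μM. MTT (1.2 mM final) was present for the last 3 h. Formazan was dissolved in 0.04 N HCl/isopropanol for 5 min at RT and absorbance read at 595 nm. Mean ± SEM, 6 experiments.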

Assay [5] relates to non-endocrine tumors. Conditions: cited from earlier work.
Assay [6] has as its system BON cells. Conditions: cited from earlier work; for induction of apoptosis: BON cells.
Assay [7] relates to KRJ-I cells. As to conditions: cited from earlier work.
For assay [8], the system named is NCH720 cells. As to conditions: broncho-pulmonary NET cell line; cited from earlier work.
Assay [9] relates to pancreatic adenocarcinoma cells. Conditions: cited from earlier work.
Assay [10] concerns prostate cancer cells. As to conditions: cited from earlier work.
Assay [11] has as its system rat insulinoma cell lines. As to conditions: cited from earlier work.
The test system of assay [12] is non-small-cancer lung cells / lung cancer. As to conditions: cited from earlier work.
Assay [13] relates to BON cells. The experiment in a line: BON cell growth, galanin and CCK/gastrin. The format is cell-based, human. As to conditions: data not shown. An outline of the steps:
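BON cells are grown in DMEM/F12K with 10% FBS, then washed and serum-starved, and test compound is added for 24 h. For the MTT read-out, 5×10^3 cells/well get 1.2 mM MTT (final) for the last 3 h, are lysed in 0.04N HCl/isopropanol, and are read at 595 nm. For thymidine uptake, 1.5×10^5 cells/well are starved 24 h and pulsed with [3H]-thymidine for the final 6 h. Samples are TCA-precipitated, solubilised in NaOH/SDS, and scintillation-counted.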

Assay [14] relates to progressive metastatic NETs. Conditions: phase II trial, patients with progressive metastatic NETs; cited from earlier work.
The subject of assay [15] is BON cells. The experiment in a line: [^3H]-Thymidine uptake, BON cell growth. The format is cell-based, human. Conditions: 24 h incubation, serum-free medium, mean of 6 experiments. An outline of the steps: as §1

Take “bradykinin (RPPGFSPFR; Bradykinin; UniProt P01042 381-389, looked up)”: the “stimulation of cell growth, [^3H]-Thymidine incorporation” value (shortened to “stimulation of cell growth”) in assay [1] is given as “able to stimulate BON cell growth, as well as in QGP-1 cells”. Further, the “growth of HNSCC” value in assay [2] (through its B2 receptor) is reported as “stimulates growth of HNSCC”. Moreover, the “stimulation of Y^1068 EGFR phosphorylation” value in assay [3] (1 μM, 30 min, n = 4) is on record as “significantly stimulated”.
As for `CC(=O)N[C@@H](CS)C(=O)O` [N-acetylcysteine], the “inhibition of NT-stimulated EGFR Y^1068 phosphorylation by antioxidant” value in assay [3] (NT 1 μM, 1 h, n = 3) is on record as 37–45%. Moreover, in assay [3] (Bn-analogue 1 μM, 1 h, n = 3), the “inhibition of Bn-analogue-stimulated EGFR Y^1068 phosphorylation by antioxidant” value was 85%.
Regarding `Nc1ncnc2c1cnn2-c1ccccc1` [PP3], the “reduction of Bn-analogue-stimulated Y^1068 EGFR phosphorylation” value in assay [3] (inhibitor 10 μM, Bn-analogue 1 μM, 1 h, n = 4) is “but not PP3, an inactive PP2 analogue”. Moreover, the “reduction of NT-stimulated Y^1068 EGFR phosphorylation” value in assay [3] (inhibitor 10 μM, NT 1 μM, 1 h, n = 4) is “but not PP3, an inactive PP2 analogue”.
For `COc1cc2ncnc(Nc3cccc(Cl)c3)c2cc1OC` [AG1478], the “inhibition of the increase of cell growth induced by the GI hormones” value in assay [1] (AG1478 1 μM pre-treatment, [^3H]-Thymidine uptake) is given as “blocked the increase of cell growth”. Besides, the “inhibition of growth stimulated by each GI hormone, EGF or TGFα, MTT assay” value in assay [4] (BON cells, AG1478 1 μM pre-treatment, 24 h, n = 6) is given as “completely inhibited”. Also, in [5], the “inhibition of cell growth stimulated by various GI hormones/neurotransmitters” value is “able to inhibit cell growth”. Besides, in assay [6], the induction of apoptosis result is reported as “induces apoptosis” and the “BON cell basal proliferation” value was “completely blocks BON cell basal proliferation”. The “inhibition of Bn-analogue-stimulated Y^1068 EGFR phosphorylation” value in [3] (AG1478 1 μM, stimulant Bn-analogue, 30 min, n = 4) was “inhibited completely”. For the same compound, the “inhibition of EGF-stimulated Y^1068 EGFR phosphorylation” value in [3] (AG1478 1 μM, stimulant EGF, 30 min, n = 4) worked out at 88%. Besides, the “inhibition of NT-stimulated Y^1068 EGFR phosphorylation” value in [3] (AG1478 1 μM, stimulant NT, 30 min, n = 4) is “inhibited completely”.
For TGFβ, the “growth of KRJ-I cells” value in [7] is listed as “increase cell growth”.
Take `NCCc1c[nH]c2ccc(O)cc12` [serotonin]: in [8], the cell proliferation entry is “stimulates cell proliferation”. Moreover, the “cell proliferation of KRJ-I” value in assay [7] is reported as “stimulates cell proliferation”.
neurotensin [NT]: the “stimulation of cell growth” value in [1] is “stimulated cell growth”. For the same compound, the cell growth entry in assay [9] and in assay [10] was “stimulate cell growth” in each case. For the same compound, in assay [3] (1 μM, 30 min, n = 4), the “stimulation of Y^1068 EGFR phosphorylation” value is “significantly stimulated”. In addition, in assay [3] (1 μM, n = 4), the “maximal increase of EGFR Y^1068 phosphorylation, dose-response” value is 2.6 fold. The “peak time of Y^1068 EGFR tyrosine phosphorylation” value (from here on “peak time”) in assay [3] (Bn-analogue or NT) is given as 60 min.
With epiregulin: epiregulin, an EGFR ligand, the cell growth result in assay [11] is listed as “stimulates cell growth”.
As to bombesin, the cell proliferation entry in assay [12] and in assay [2] was “stimulate cell proliferation” throughout.
With “galanin (GWTLNSAGYLLGPHAVGNHRSFSDKNGLTS; Galanin; UniProt P22466 33-62, looked up)”, the “effect on cell growth” value in assay [13] is recorded as “did not exert any effect on cell growth”.
Turning to `COc1cc2ncnc(Nc3ccc(F)c(Cl)c3)c2cc1OCCCN1CCOCC1` [Gefitinib], in assay [14], the tumor stabilization entry is “stabilization of the tumors”. Moreover, in assay [6], the induction of apoptosis result is on record as “induces apoptosis” and the “BON cell basal proliferation” value is “completely blocks BON cell basal proliferation”.
Turning to `COc1cc2ncnc(Nc3cccc(Br)c3)c2cc1OC` [PD153035], the “inhibition of cell growth stimulated by various GI hormones/neurotransmitters” value in assay [5] is listed as “able to inhibit cell growth”.
For `O=S(=O)(O)c1cc(O)c(O)c(S(=O)(=O)O)c1` [Tiron], in [3] (NT 1 μM, 1 h, n = 3), the “inhibition of NT-stimulated EGFR Y^1068 phosphorylation by antioxidant” value is 37–45%. The “inhibition of Bn-analogue-stimulated EGFR Y^1068 phosphorylation by antioxidant” value in assay [3] (Bn-analogue 1 μM, 1 h, n = 3) is on record as 85%.
As for `CN(C)CCCn1cc(C2=C(c3c[nH]c4ccccc34)C(=O)NC2=O)c2ccccc21` [GF 109203X], the “inhibition of NT-stimulated EGFR Y^1068 phosphorylation by PKC inhibitor” value in assay [3] (GF 109203X pre-treatment, NT 1 μM, 1 h, n = 3) is reported as 77%.
In the case of EGF: Human EGF (Recombinant, E. coli), in assay [1], the “stimulation of cell growth” value is “able to stimulate BON cell growth, as well as in QGP-1 cells”. Further, the “growth stimulated, [^3H]-Thymidine assessment” value in assay [15] is given as 32%. Further, the “growth of KRJ-I cells” value in [7] is “can stimulate growth of both KRJ-I cells and BON cells”. Further, in [4], the “stimulation of BON cell growth, MTT assay” value turned out to be 30%. Also, the “growth of BON cells” value in assay [6] is “can stimulate growth of both KRJ-I cells and BON cells”. Further, in assay [6] (previous studies), the “stimulation of BON cell proliferation (previous studies)” value is on record as “stimulates cell proliferation”. Moreover, the “stimulation of Y^1068 EGFR phosphorylation” value in assay [3] (16 nM, 30 min, n = 4) was “significantly stimulated”. In assay [3] (EGF), the “peak time” value worked out at 2 min. In assay [3] (EGF 16 nM, n = 4), the “t1/2 of Y^1068 EGFR phosphorylation” value is 3 min.
For the compound TGFα: TGFα, BioVision, the “stimulation of cell growth” value in assay [1] was “stimulated cell growth”. Also, the “growth stimulated, [^3H]-Thymidine assessment” value in assay [15] is recorded as 42%. Besides, in assay [7], the “growth of KRJ-I cells” value is listed as “increase cell growth”. For the same compound, the “stimulation of BON cell growth, MTT assay” value in assay [4] is 40%. The “stimulation of Y^1068 EGFR phosphorylation” value in assay [3] (3.6 nM, 30 min, n = 4) was “significantly stimulated”.
`CNC(=O)[C@H](Cc1c[nH]c2ccccc12)NC(=O)[C@@H](CC(=O)NO)CC(C)C` [GM 6001]: the “reduction of Bn-analogue-stimulated EGFR Y^1068 phosphorylation by MMP inhibitor” value in [3] (GM 6001 pre-treatment, Bn-analogue 1 μM, 1 h, n = 3) amounted to 75%. Further, the “reduction of NT-stimulated EGFR Y^1068 phosphorylation by MMP inhibitor” value in [3] (GM 6001 pre-treatment, NT 1 μM, 1 h, n = 3) was determined as 60%.
With “NMB: stimulates cell proliferation in non-small-cancer lung cells”, the cell proliferation result in [12] and in assay [2] was “stimulate cell proliferation” throughout.
Consider “[DTyr^6, β Ala^11, Phe^13, Nle^14]Bn (6–14) [Bn-analogue]”, for which the “stimulation of cell growth” value in assay [1] is “stimulated cell growth”. Further, the “stimulation of Y^1068 EGFR phosphorylation” value in [3] (1 μM, 30 min, n = 4) is listed as “significantly stimulated”. The “maximal increase of EGFR Y^1068 phosphorylation, dose-response” value in [3] (1 μM, n = 4) is given as 2.4 fold. In addition, the “peak time” value in [3] (Bn-analogue or NT) amounted to 60 min. For the same compound, the “increase of EGFR phosphorylation at 62 min” value in [3] (time course, 1 μM, 62 min (NT data not shown), n = 4) was found to be 3.4 fold.
